The source of these data is ChEMBL document CHEMBL5107946, “SF5- and SCF3-substituted tetrahydroquinoline compounds as potent bactericidal agents against multidrug-resistant persister Gram-positive bacteria” (RSC Med Chem, 2021).

Assay [1] concerns Staphylococcus aureus. Kind of assay: Bactericidal activity against persister methicillin-resistant Staphylococcus aureus ATCC 33592 assessed as reduction in colony forming unit at 4 x MIC incubated for 6 hrs by Time-kill analysis. The assay is classed as functional, organism-based. In a few lines:
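Stationary-phase (persister) time-kill. Overnight TSB culture diluted 1 in 10 in TSB directly (about 2.92 × 10^6 CFU per mL), with no regrowth step. Exposed at 1× or 4× MIC in triplicate at 37 °C. Samples taken at 0, 2, 4 and 6 h, serially diluted in PBS, plated on TSA in duplicate and incubated 18–24 h.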

In assay [2] the test system is Staphylococcus aureus. Description: Antibacterial activity against methicillin-resistant Staphylococcus aureus ATCC 33592 assessed as bacterial growth inhibition incubated for 18 to 20 hrs by CLSI based broth microdilution assay. The assay is classed as functional. As to conditions: time 18-20 hrs. In a few lines: (§1)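 CLSI broth microdilution; compounds and control antibiotics made up at 10 mg mL−1 in DMSO (stock), serially diluted 1:2 across the plate. Inoculum adjusted to 0.5 McFarland, then diluted 1:100 into wells. Plates incubated static at 37 °C for 18–20 h before MIC read.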

Assay [3] deals with Cell membrane. Description: Induction of cell membrane disruption in Staphylococcus aureus ATCC 25923 at 4 ug/ml incubated for 4 hrs by scanning electron microscopy. The conditions noted are these: dose 4.0 µg/ml. In a few lines:
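Cells grown overnight in TSB, diluted 1:100 and grown to OD600 0.4, then treated for 4 h; bithionol 10 μg mL−1 as positive control, DMSO as negative control. Fixed in chilled 2.5% glutaraldehyde in 0.1 M cacodylate, post-fixed in 1% OsO4, ethanol-dehydrated, dried with HMDS and platinum-coated. Imaged at 5 kV.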

Assay [4] relates to Staphylococcus aureus. Description: Bactericidal activity against methicillin-resistant Staphylococcus aureus ATCC 33592 assessed as reduction in colony forming unit incubated for 20 hrs. The assay is classed as functional. Put shortly:
(§2)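 Follows the broth microdilution MIC plate. 4 μL taken from each well without growth, spotted in duplicate on tryptic soy agar and incubated static at 37 °C for 20 h. MBC taken as the concentration giving 99.9% reduction in CFU.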

The test system of assay [5] is Staphylococcus aureus. Kind of assay: Antibacterial activity against methicillin-resistant Staphylococcus aureus USA300 (ARLG 1569) assessed as bacterial growth inhibition incubated for 18 to 20 hrs by CLSI based broth microdilution assay. The assay is classed as functional. As to conditions: time 18-20 hrs. Put shortly:
as §1

The subject of assay [6] is Enterococcus faecalis. Kind of assay: Antibacterial activity against Enterococcus faecalis ATCC 29212 assessed as bacterial growth inhibition incubated for 18 to 20 hrs by CLSI based broth microdilution assay. The class given is functional. As to conditions: time 18-20 hrs. Put shortly:
as §1
In general terms: Broth dilution looks for growth in wells or tubes with falling amounts of substance.

The subject of assay [7] is Enterococcus faecium. Description: Antibacterial activity against vancomycin-resistant Enterococcus faecium ATCC 700221 assessed as bacterial growth inhibition incubated for 18 to 20 hrs by CLSI based broth microdilution assay.
In assay [8] the test system is Staphylococcus aureus. Kind of assay: Bactericidal activity against methicillin-resistant Staphylococcus aureus ATCC 33592 assessed as reduction in colony forming unit at 1 x MIC incubated for 18 to 24 hrs by Time-kill analysis. The class given is functional, organism-based. As to conditions: time 18-24 hrs. Put shortly:
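Log-phase time-kill. Overnight TSB culture diluted 1:1000 and grown to OD600 0.6, then diluted 1 in 10 in TSB (about 2.92 × 10^6 CFU per mL). Exposed at 1× or 4× MIC in triplicate at 37 °C. Samples taken at 0, 2, 4, 8, 12 and 24 h, serially diluted in PBS, plated on TSA in duplicate and counted after 18–20 h.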

The subject of assay [9] is Staphylococcus aureus. Description: Antibacterial activity against methicillin-resistant Staphylococcus aureus ST239 (ARLG 1644) assessed as bacterial growth inhibition incubated for 18 to 20 hrs by CLSI based broth microdilution assay. The assay is classed as functional. As to conditions: time 18-20 hrs. In a few lines:
as §1

Assay [10] has as its system Cell membrane. Kind of assay: Induction of cell membrane permeability in Staphylococcus aureus ATCC 25923 at 1 ug/ml incubated for […] by Sytox green based fluorescence method. As to conditions: dose 1.0 µg/ml. In a few lines:
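Exponential-phase cells (OD600 0.2–0.3) washed three times in PBS and resuspended in PBS + 10% TSB. Sytox green added to 5 μM final and equilibrated 15–30 min in the dark. Fluorescence (ex 504/em 522 nm) read for 10 min baseline, then every 3 min for 3 h after addition. Run in triplicate; 1% Triton X-100 as positive control.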

Assay [11] concerns Staphylococcus aureus. Kind of assay: Antibacterial activity against Staphylococcus aureus ATCC 25923 assessed as bacterial growth inhibition incubated for 18 to 20 hrs by CLSI based broth microdilution assay. The assay is classed as functional. The conditions noted are these: time 18-20 hrs. Put shortly:
as §1

Assay [12] deals with Staphylococcus aureus. Kind of assay: Antibacterial activity against methicillin-resistant Staphylococcus aureus ST1312 (ARLG 1649) assessed as bacterial growth inhibition incubated for 18 to 20 hrs by CLSI based broth microdilution assay. The class given is functional. As to conditions: time 18-20 hrs. In a few lines: as §1
The subject of assay [13] is Staphylococcus aureus. Kind of assay: Antibacterial activity against methicillin-resistant Staphylococcus aureus ST239 (ARLG 1663) assessed as bacterial growth inhibition incubated for 18 to 20 hrs by CLSI based broth microdilution assay. The conditions noted are these: time 18-20 hrs. The class given is functional. Put shortly:
as §1

Assay [14] deals with Staphylococcus aureus. Description: Antibacterial activity against methicillin-resistant Staphylococcus aureus USA300 assessed as bacterial growth inhibition incubated for 18 to 20 hrs by CLSI based broth microdilution assay. The class given is functional. The conditions noted are these: time 18-20 hrs. In a few lines: as §1
The test system of assay [15] is Staphylococcus aureus. Kind of assay: Bactericidal activity against methicillin-resistant Staphylococcus aureus USA300 assessed as reduction in colony forming unit incubated for 20 hrs. The assay is classed as functional. In a few lines:
as §2

In assay [16] the test system is Staphylococcus aureus. Kind of assay: Antibacterial activity against methicillin-resistant Staphylococcus aureus USA300 (ARLG 1561) assessed as bacterial growth inhibition incubated for 18 to 20 hrs by CLSI based broth microdilution assay. The class given is functional. As to conditions: time 18-20 hrs. Put shortly: as §1
For assay [17], the system named is Cell membrane. Kind of assay: Induction of cell membrane permeability in Staphylococcus aureus ATCC 25923 at 2 to 10 ug/ml by DiOC2 dye based flow cytometry assay. As to conditions: dose 2-10 µg/ml. Put shortly:
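Exponential-phase cells (OD600 0.2–0.3) treated at 2 or 10 μg mL−1; bithionol 4 μg mL−1 as positive control. Washed twice in PBS and resuspended in buffer. To-PRO 3 iodide (red) and DiOC2 (green) added and cells analysed at once by flow cytometry. Permeabilization read as the red/green ratio.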
(In general: Flow cytometry measures light scatter and fluorescence of single cells or particles in a stream.)

Assay [18] relates to Enterococcus faecalis. Description: Antibacterial activity against vancomycin-resistant Enterococcus faecalis ATCC 51575 assessed as bacterial growth inhibition incubated for 18 to 20 hrs by CLSI based broth microdilution assay. The class given is functional. The conditions noted are these: time 18-20 hrs. In a few lines: as §1
Assay [19] concerns Enterococcus faecalis. Description: Bactericidal activity against vancomycin-resistant Enterococcus faecalis ATCC 51575 assessed as reduction in colony forming unit incubated for 20 hrs. The assay is classed as functional. In a few lines:
as §2

In a further assay the test system is Listeria monocytogenes. Description: Bactericidal activity against Listeria monocytogenes ATCC 19115 assessed as reduction in colony forming unit incubated for 20 hrs. The class given is functional. In a few lines:
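MBC: after the MIC assay, 4 μL from wells with no growth were spotted in duplicate on TSA. Plates were incubated static at 37 °C for 20 h. MBC was taken as a 99.9% reduction in CFU.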

In assay [20] the test system is Staphylococcus aureus. Description: Bactericidal activity against Staphylococcus aureus ATCC 25923 assessed as reduction in colony forming unit incubated for 20 hrs. The class given is functional. Put shortly:
as §2

Assay [21] concerns Enterococcus faecium. Description: Bactericidal activity against vancomycin-resistant Enterococcus faecium ATCC 700221 assessed as reduction in colony forming unit incubated for 20 hrs. The conditions noted are these: ATCC 700221, 20 h.
Assay [22] has as its system Staphylococcus aureus. Kind of assay: Antibacterial activity against methicillin-resistant Staphylococcus aureus ATCC 33592 assessed as fold increase in MIC incubated for 30 days by resistance development based broth microdilution assay. As to conditions: time 30 day. The class given is functional. Put shortly: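 Multi-step resistance selection over 30 days. MIC determined first. Each day, 5 μL from the turbid well just below the MIC was diluted 1:1000 in CA-MHB and used as inoculum for the next broth microdilution MIC. Resistance defined as a rise of more than four-fold over the starting MIC.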

In brackets after ≈: the same amount, converted by molar mass. Activity calls are given as the source filed them.

One may read the MIC as the smallest concentration in the dilution series that meets the test's criterion for growth inhibition. A word on the MBC: it is the smallest concentration meeting the test's criterion for killing. As to `FC(F)(F)c1n[nH]cc1[C@@H]1Nc2ccc(S(F)(F)(F)(F)F)cc2[C@H]2[C@@H]3CC[C@@H](C3)[C@H]21`, the result with Staphylococcus aureus [1], with Cell membrane [3], in the assay on Staphylococcus aureus [8], in the assay with Cell membrane [10] and with Cell membrane [17] was Active. Also, the MIC amounted to 2 µg/mL (≈ 4.35 µM) in the assay with Staphylococcus aureus [2]; 2 µg/mL (≈ 4.35 µM) with Staphylococcus aureus [5]; 4 µg/mL (≈ 8.71 µM) in the assay with Enterococcus faecalis [6]; 2 µg/mL (≈ 4.35 µM) in the assay on Enterococcus faecium [7]; 2 µg/mL (≈ 4.35 µM) in the assay on Staphylococcus aureus [9]; 2 µg/mL (≈ 4.35 µM) with Staphylococcus aureus [11]. For the same compound, the minimal inhibitory concentration (MIC) in the assay on Staphylococcus aureus [12] was 2 µg/mL (≈ 4.35 µM); with Staphylococcus aureus [13], 1 µg/mL (≈ 2.18 µM); with Staphylococcus aureus [14], 4 µg/mL (≈ 8.71 µM); in the assay on Staphylococcus aureus [16] it was 2 µg/mL (≈ 4.35 µM); with Enterococcus faecalis [18], 4 µg/mL (≈ 8.71 µM). The MBC amounted to 4 µg/mL (≈ 8.71 µM) with Staphylococcus aureus [4]; 8 µg/mL (≈ 17.4 µM) with Staphylococcus aureus [15]; 8 µg/mL (≈ 17.4 µM) in the assay with Enterococcus faecalis [19]; 4 µg/mL (≈ 8.71 µM) with Listeria monocytogenes; 8 µg/mL (≈ 17.4 µM) with Staphylococcus aureus [20]; 4 µg/mL (≈ 8.71 µM) in the assay with Enterococcus faecium [21]. Besides, in the assay on Staphylococcus aureus [22], the “fold change (FC)” value is 1.
